From ChEMBL document CHEMBL3868591, “Melokhanines A-J, Bioactive Monoterpenoid Indole Alkaloids with Diverse Skeletons from Melodinus khasianus” (J Nat Prod, 2016)
In brackets after ≈: the same amount, converted by molar mass.

Tests used:
[1] = test system: Enterococcus faecalis; assay: Antibacterial activity against Enterococcus faecalis ATCC 10541 after 24 hrs by broth microdilution method; format: functional
In short: (§1)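 MIC determined by broth microdilution, three independent replicates. Strains used were P. aeruginosa ATCC 27853, E. faecalis ATCC 10541, E. coli ATCC 11775, S. aureus […] and K. pneumoniae ATCC 13883. Cefotaxime served as positive control.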

[2] = test system: Klebsiella pneumoniae; assay: Antibacterial activity against Klebsiella pneumoniae ATCC 13883 after 24 hrs by broth microdilution method; format: functional; in short: as §1
[3] = test system: Staphylococcus aureus; assay: Antibacterial activity against Staphylococcus aureus […] after 24 hrs by broth microdilution method; format: functional; in short: as §1
[4] = test system: Pseudomonas aeruginosa; assay: Antibacterial activity against Pseudomonas aeruginosa ATCC 27853 after 24 hrs by broth microdilution method; format: functional; in short: as §1
[5] = test system: Escherichia coli; assay: Antibacterial activity against Escherichia coli ATCC 11775 after 24 hrs by broth microdilution method; format: functional; in short: as §1
[6] = Cytotoxicity against human A549 cells after 48 hrs by MTT assay; format: functional, cell-based; conditions: A549, 48 h
In short: (§2)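 MTT read-out. Each cell line was exposed in triplicate to a range of concentrations for 48 h, with cisplatin as positive control.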

[7] = test system: Microsporum canis; assay: Antifungal activity against Microsporum canis CBS 113480 after 48 hrs by broth microdilution method; format: functional; conditions: CBS 113480, 48 h
In short: (§3)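 Dermatophyte MICs obtained by broth microdilution in three independent replicates, with griseofulvin as positive control.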

[8] = Cytotoxicity against human SMMC7721 cells after 48 hrs by MTT assay; format: functional, cell-based; conditions: SMMC-7721, 48 h; in short: as §2
[9] = test system: Nannizzia gypsea; assay: Antifungal activity against Microsporum gypseum CBS 118893 after 48 hrs by broth microdilution method; format: functional; conditions: CBS 118893, 48 h; in short: as §3
[10] = Antifungal activity against Trichophyton mentagrophytes ATCC 4439 after 48 hrs by broth microdilution method; format: functional; in short: as §3
[11] = Antifungal activity against Trichophyton ajelloi E1501 after 48 hrs by broth microdilution method; format: functional; conditions: Arthroderma uncinatum; in short: as §3
[12] = Cytotoxicity against human HL60 cells after 48 hrs by MTT assay; format: functional, cell-based; conditions: HL-60, 48 h; in short: as §2
[13] = Antifungal activity against Trichophyton terrestre after 48 hrs by broth microdilution method; format: functional; in short: as §3
[14] = Cytotoxicity against human SW480 cells after 48 hrs by MTT assay; format: functional, cell-based; conditions: SW480, 48 h; in short: as §2
[15] = Antifungal activity against Epidermophyton floccosum CBS 566.94 after 48 hrs by broth microdilution method; format: functional; in short: as §3
[16] = Antifungal activity against Microsporum ferrugineum CBS 457.80 after 48 hrs by broth microdilution method; format: functional; in short: as §3
[17] = Cytotoxicity against human MCF7 cells after 48 hrs by MTT assay; format: functional, cell-based; conditions: MCF7, 48 h; in short: as §2
[18] = DSM 30083 = JCM 1649 = ATCC 11775, 24 h

Molecule	MIC ([1]; ATCC 10541, 24 h) [µM]	MIC ([2]; ATCC 13883, 24 h) [µM]	MIC [3] [µM]	MIC ([4]; ATCC 27853, 24 h) [µM]	MIC [5, 18] [µM]	IC50 [6] [µM]	IC50 [8] [µM]	IC50 [12] [µM]	IC50 [14] [µM]	IC50 [17] [µM]	also measured
CC[C@@]12CCCN3CC[C@@]4(O)c5ccccc5N(C(=O)CC1)[C@]324	> 150	> 150	> 150	2 (≈ 0.625 µg/mL)	> 150	–	–	–	–	–	–
CC[C@]12CCCN(CC[C@]3(O)C(=O)Nc4ccccc43)[C@H]1OCC2	75 (≈ 24.8 µg/mL)	150 (≈ 49.6 µg/mL)	75 (≈ 24.8 µg/mL)	19 (≈ 6.28 µg/mL)	19 (≈ 6.28 µg/mL)	> 40	> 40	> 40	> 40	> 40	MIC [7]: 38 µM (≈ 12.6 µg/mL); MIC [9]: 150 µM (≈ 49.6 µg/mL); MIC [10]: 150 µM (≈ 49.6 µg/mL); MIC [11]: 150 µM (≈ 49.6 µg/mL); MIC [13]: > 150 µM; MIC [15]: 150 µM (≈ 49.6 µg/mL); MIC [16]: 75 µM (≈ 24.8 µg/mL)
CC[C@@]12CCCN3CC[C@]4(C(=O)c5ccccc5N4[C@@H](O)[C@H]1O)[C@H]32	75 (≈ 24.6 µg/mL)	150 (≈ 49.3 µg/mL)	> 150	19 (≈ 6.24 µg/mL)	150 (≈ 49.3 µg/mL)	> 40	> 40	> 40	> 40	> 40	–
RAUWOLFIA SERPENTINA	–	–	> 150	–	–	–	–	–	–	–	MIC [1]: 71 µM; MIC [2]: > 150 µM; MIC [4]: 4 µM; MIC ([5]; DSM 30083 = JCM 1649 = ATCC 11775): 142 µM
CC[C@@H]1CN2CC[C@]34c5ccccc5-n5c3c(cc(C(=O)O)c5=O)[C@H]1C[C@H]24 [MELODININE C]	> 150	69 (≈ 25 µg/mL)	> 150	4 (≈ 1.45 µg/mL)	> 150	–	–	–	–	–	–
CCO[C@@H]1C[C@@]2(CC)CCCN3CC[C@]4(C(=O)c5ccccc5N14)[C@H]32	147 (≈ 50 µg/mL)	> 150	> 150	4 (≈ 1.36 µg/mL)	147 (≈ 50 µg/mL)	> 40	> 40	> 40	> 40	> 40	–
CC[C@@]12CCCN3CC[C@]4(C(=O)c5ccccc5N4[C@@H](OC)[C@H]1O)[C@H]32	73 (≈ 25 µg/mL)	> 150	> 150	18 (≈ 6.16 µg/mL)	73 (≈ 25 µg/mL)	> 40	> 40	> 40	> 40	> 40	–
COC1=CC(=O)C[C@@H](C)[C@]12Oc1c(Cl)c(OC)cc(OC)c1C2=O [GRISEOFULVIN]	–	–	–	–	–	–	–	–	–	–	MIC [7]: 18 µM (≈ 6.35 µg/mL); MIC [9]: 9 µM (≈ 3.17 µg/mL); MIC [10]: 18 µM (≈ 6.35 µg/mL); MIC [11]: 71 µM (≈ 25 µg/mL); MIC [13]: 35 µM (≈ 12.3 µg/mL); MIC [15]: 9 µM (≈ 3.17 µg/mL); MIC [16]: 35 µM (≈ 12.3 µg/mL)
CC[C@@H]1CN2CC[C@]34c5ccccc5-n5c3c(cc(C(N)=O)c5=O)[C@H]1C[C@H]24 [LEUCONICINE A]	> 150	69 (≈ 24.9 µg/mL)	> 150	2 (≈ 0.723 µg/mL)	> 150	–	–	–	–	–	–
CC[C@@]12CCCN3CC[C@]4(C(=O)c5ccccc5N4[C@@H](OC)C1)[C@H]32	150 (≈ 49 µg/mL)	> 150	> 150	19 (≈ 6.2 µg/mL)	75 (≈ 24.5 µg/mL)	> 40	> 40	> 40	> 40	> 40	–

More lines, in order of falling MIC ([1]; ATCC 10541, 24 h), values ahead:

MIC ([1]; ATCC 10541, 24 h) [µM]	MIC ([2]; ATCC 13883, 24 h) [µM]	MIC [3] [µM]	MIC ([4]; ATCC 27853, 24 h) [µM]	MIC [5, 18] [µM]	Molecule	IC50 [6] [µM]	IC50 [8] [µM]	IC50 [12] [µM]	IC50 [14] [µM]	IC50 [17] [µM]	also measured
71 (≈ 25 µg/mL)	> 150	> 150	4 (≈ 1.41 µg/mL)	71 (≈ 25 µg/mL)	CO[C@H]1CCN2CCc3c([nH]c4ccccc34)[C@@]3(C(=O)O)CCC=C1[C@H]23	> 40	> 40	> 40	> 40	> 40	–
66 (≈ 24.7 µg/mL)	133 (≈ 49.8 µg/mL)	> 150	2 (≈ 0.749 µg/mL)	66 (≈ 24.7 µg/mL)	CCC1=CN2CC[C@]34c5ccccc5-n5c3c(cc(C(=O)OC)c5=O)[C@H]1C[C@H]24	–	–	–	–	–	–
42 (≈ 12.4 µg/mL)	> 150	> 150	2 (≈ 0.589 µg/mL)	> 150	CC[C@]12C=CN3c4ccccc4C(=O)[C@]34CCN(CCC1)[C@H]24	> 40	> 40	> 40	> 40	> 40	–
39 (≈ 12.3 µg/mL)	> 150	> 150	5 (≈ 1.57 µg/mL)	> 150	CC[C@@]12CCCN3CC[C@@H](c4ccccc4NC(=O)CC1)[C@]32O	> 40	> 40	> 40	> 40	> 40	–
22 (≈ 6.12 µg/mL)	> 150	> 150	22 (≈ 6.12 µg/mL)	> 150	CC[C@]12C=Cn3c4c(c5ccccc53)CCN(CCC1)[C@@H]42	–	–	–	–	–	–
19 (≈ 6.13 µg/mL)	77 (≈ 24.8 µg/mL)	> 150	2 (≈ 0.645 µg/mL)	> 150	CC[C@]12CCCn3c(C=O)cc(c31)-c1ccccc1NC(=O)CC2 [RHAZINAL]	–	–	–	–	–	–
19 (≈ 6.2 µg/mL)	> 150	19 (≈ 6.2 µg/mL)	19 (≈ 6.2 µg/mL)	76 (≈ 24.8 µg/mL)	CC[C@@]12CCCN3C(=O)C[C@H]4c5cc(O)ccc5N(C(=O)CC1)C432 (some centres undefined)	–	–	–	–	–	–
18 (≈ 6.38 µg/mL)	> 150	> 150	2 (≈ 0.709 µg/mL)	> 150	C/C=C1/CN2CCc3c([nH]c4ccccc34)[C@@H]2C[C@@H]1[C@H](CO)C(=O)OC	–	–	–	–	–	–
5 (≈ 1.55 µg/mL)	> 150	> 150	2 (≈ 0.621 µg/mL)	> 150	CC[C@@]12CCCN3CC[C@]4(C(=O)c5ccccc5N4C(=O)C1)[C@H]32	> 40	> 40	> 40	> 40	> 40	–
5 (≈ 1.63 µg/mL)	> 150	> 150	5 (≈ 1.63 µg/mL)	150 (≈ 49 µg/mL)	CC[C@@]12CCCN3CC[C@]4(C(=O)c5ccccc5N4[C@H](OC)C1)[C@H]32	> 40	> 40	> 40	> 40	> 40	–
2 (≈ 0.653 µg/mL)	> 150	> 150	5 (≈ 1.63 µg/mL)	> 150	CC[C@@]12CCCN3C(=O)C=C(c4ccccc4NC(=O)CC1)[C@]32O	–	–	–	–	–	–
2 (≈ 0.589 µg/mL)	> 150	> 150	5 (≈ 1.47 µg/mL)	85 (≈ 25 µg/mL)	CC[C@@]12CCCN3CCc4c(n(c5ccccc45)C(=O)C1)[C@H]32	–	–	–	–	–	–
0.4 (≈ 0.182 µg/mL)	1.7 (≈ 0.774 µg/mL)	0.4 (≈ 0.182 µg/mL)	0.4 (≈ 0.182 µg/mL)	1.7 (≈ 0.774 µg/mL)	CO/N=C(\C(=O)N[C@@H]1C(=O)N2C(C(=O)O)=C(COC(C)=O)CS[C@H]12)c1csc(N)n1 [CEFOTAXIME]	–	–	–	–	–	–
